This note sets out measurements from ChEMBL document CHEMBL1126564, “Synthesis and antimicrobial evaluation of a series of 7-[3-amino (or aminomethyl)-4-aryl (or cyclopropyl)-1-pyrrolidinyl]-4-quinolone- and -1,8-naphthyridone-3-carboxylic acids” (1993).

≈ marks a conversion by molar mass, not a printed value.

What all share (format): functional
In experiment [1] the test system is Pseudomonas aeruginosa. In words: Minimum inhibitory concentration against Pseudomonas aeruginosa UI-18. In outline:
(§1)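 Standard microdilution method against a panel of five Gram-negative and five Gram-positive bacterial strains. The MIC (µg/mL) was recorded for each strain.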

Experiment [2] deals with Streptococcus pneumoniae. Briefly: Minimum inhibitory concentration against Streptococcus pneumoniae SV-1. In outline: as §1
For experiment [3], the system named is Streptococcus pyogenes. In words: Minimum inhibitory concentration against Streptococcus pyogenes C-203. Put shortly: as §1
Experiment [4] concerns Klebsiella pneumoniae. In words: Minimum inhibitory concentration against Klebsiella pneumoniae MGH-2. In outline:
as §1

For experiment [5], the system named is Enterococcus faecalis. In words: Minimum inhibitory concentration against […] MGH-2. Put shortly:
as §1

Experiment [6] has as its system Providencia rettgeri. Briefly: Minimum inhibitory concentration against Providencia rettgeri M-1771. Put shortly:
as §1

In experiment [7] the test system is Enterobacter cloacae. Briefly: Minimum inhibitory concentration against […] MA-2646. In outline: as §1
Experiment [8] deals with Staphylococcus aureus. Briefly: Minimum inhibitory concentration against Staphylococcus aureus H-228. Put shortly: as §1
For experiment [9], the system named is Staphylococcus aureus. In words: Minimum inhibitory concentration against Staphylococcus aureus UC-76. In outline: as §1
Experiment [10] relates to Escherichia coli. Briefly: Minimum inhibitory concentration against Escherichia coli Vogel. In outline:
as §1

Setting [11] is: Pseudomonas aeruginosa, read-out: MIC.
Where [12] appears, read: Streptococcus pneumoniae, read-out: MIC.
[13] abbreviates: Streptococcus pyogenes, read-out: MIC.
[14] abbreviates: Klebsiella pneumoniae, read-out: MIC.
Setting [15] is: Enterococcus faecalis, read-out: MIC.
[16] abbreviates: Providencia rettgeri, read-out: MIC.
Where [17] appears, read: Enterobacter cloacae, read-out: MIC.
[18] abbreviates: Staphylococcus aureus, read-out: MIC.
Setting [19] is: Escherichia coli, read-out: MIC.

Turning to `CN(C)c1ccc(C2CN(c3c(F)cc4c(=O)c(C(=O)O)cn(C5CC5)c4c3F)CC2N)cc1` (stereo not given), the MIC in experiment [1] (setting [11]) is 3.1 µg/mL (≈ 6.62 µM); in experiment [2] (setting [12]), 0.1 µg/mL (≈ 0.213 µM); in experiment [3] (setting [13]), 0.1 µg/mL (≈ 0.213 µM); in experiment [4] (setting [14]) it was 0.2 µg/mL (≈ 0.427 µM); in experiment [5] (setting [15]), 0.1 µg/mL (≈ 0.213 µM); in experiment [6] (setting [16]), 0.4 µg/mL (≈ 0.854 µM). In addition, the MIC in [7] (setting [17]) worked out at 0.2 µg/mL (≈ 0.427 µM); in experiment [8] (setting [18]) it was 0.025 µg/mL (≈ 0.0534 µM); in experiment [9] (setting [18]) it was 0.013 µg/mL (≈ 0.0277 µM); in experiment [10] (setting [19]), 0.2 µg/mL (≈ 0.427 µM).
Regarding `NCc1cccc(C2CN(c3c(F)cc4c(=O)c(C(=O)O)cn(C5CC5)c4c3F)CC2CN)c1` (trans isomer), the MIC in experiment [1] (setting [11]) stood at 6.3 µg/mL (≈ 13.4 µM); in experiment [2] (setting [12]), 0.2 µg/mL (≈ 0.427 µM); in experiment [3] (setting [13]), 0.1 µg/mL (≈ 0.213 µM); in experiment [4] (setting [14]) it was 1.6 µg/mL (≈ 3.42 µM); in experiment [5] (setting [15]) it was 0.8 µg/mL (≈ 1.71 µM); in experiment [6] (setting [16]), 3.1 µg/mL (≈ 6.62 µM). Also, the MIC in experiment [7] (setting [17]) came to 1.6 µg/mL (≈ 3.42 µM); in experiment [8] (setting [18]), 1.6 µg/mL (≈ 3.42 µM); in experiment [9] (setting [18]), 0.2 µg/mL (≈ 0.427 µM); in [10] (setting [19]), 1.6 µg/mL (≈ 3.42 µM).
As for `NCC1CN(c2c(F)cc3c(=O)c(C(=O)O)cn(C4CC4)c3c2F)CC1c1ccc(N)cc1` (stereo not given), the MIC in [1] (setting [11]) turned out to be 1.6 µg/mL (≈ 3.52 µM); in [2] (setting [12]), 0.05 µg/mL (≈ 0.11 µM); in experiment [3] (setting [13]) it was 0.05 µg/mL (≈ 0.11 µM); in [4] (setting [14]) it was 0.2 µg/mL (≈ 0.44 µM); in [5] (setting [15]), 0.05 µg/mL (≈ 0.11 µM); in [6] (setting [16]) it was 0.2 µg/mL (≈ 0.44 µM). The MIC was 0.1 µg/mL (≈ 0.22 µM) in experiment [7] (setting [17]), 0.1 µg/mL (≈ 0.22 µM) in experiment [8] (setting [18]), 0.025 µg/mL (≈ 0.055 µM) in [9] (setting [18]) and 0.1 µg/mL (≈ 0.22 µM) in experiment [10] (setting [19]).
Consider `NCC1CN(c2nc3c(cc2F)c(=O)c(C(=O)O)cn3C2CC2)CC1c1ccc(N)cc1` (trans isomer), for which the MIC stood at 1.6 µg/mL (≈ 3.66 µM) in experiment [1]; 0.05 µg/mL (≈ 0.114 µM) in [2]; 0.05 µg/mL (≈ 0.114 µM) in [3]; 0.2 µg/mL (≈ 0.457 µM) in experiment [4]; 0.1 µg/mL (≈ 0.229 µM) in experiment [5]; 0.4 µg/mL (≈ 0.914 µM) in experiment [6]. For the same molecule, the MIC worked out at 0.2 µg/mL (≈ 0.457 µM) in [7], 0.4 µg/mL (≈ 0.914 µM) in [8], 0.05 µg/mL (≈ 0.114 µM) in experiment [9] and 0.2 µg/mL (≈ 0.457 µM) in experiment [10].
On to `CC(C)c1ccc(C2CN(c3nc4c(cc3F)c(=O)c(C(=O)O)cn4C3CC3)CC2N)cc1` (trans isomer), for which the MIC in experiment [1] (setting [11]) stood at 6.3 µg/mL (≈ 14 µM); in [2] (setting [12]), 0.4 µg/mL (≈ 0.888 µM); in experiment [3] (setting [13]), 0.4 µg/mL (≈ 0.888 µM); in [4] (setting [14]), 0.8 µg/mL (≈ 1.78 µM); in experiment [5] (setting [15]), 0.4 µg/mL (≈ 0.888 µM); in experiment [6] (setting [16]), 1.6 µg/mL (≈ 3.55 µM). Moreover, the MIC in experiment [7] (setting [17]) was found to be 0.8 µg/mL (≈ 1.78 µM); in experiment [8] (setting [18]), 0.2 µg/mL (≈ 0.444 µM); in [9] (setting [18]), 0.1 µg/mL (≈ 0.222 µM); in experiment [10] (setting [19]) it was 0.4 µg/mL (≈ 0.888 µM).
For the molecule `COC(=O)c1ccc(C2CN(c3nc4c(cc3F)c(=O)c(C(=O)O)cn4C3CC3)CC2N)cc1` (trans isomer), the MIC came out at 3.1 µg/mL (≈ 6.65 µM) in experiment [1] (setting [11]); 0.8 µg/mL (≈ 1.72 µM) in experiment [2] (setting [12]); 0.8 µg/mL (≈ 1.72 µM) in experiment [3] (setting [13]); 0.4 µg/mL (≈ 0.858 µM) in [4] (setting [14]); 0.4 µg/mL (≈ 0.858 µM) in experiment [5] (setting [15]); 0.8 µg/mL (≈ 1.72 µM) in experiment [6] (setting [16]). Besides, the MIC in experiment [7] (setting [17]) amounted to 0.4 µg/mL (≈ 0.858 µM); in experiment [8] (setting [18]) it was 0.2 µg/mL (≈ 0.429 µM); in experiment [9] (setting [18]), 0.1 µg/mL (≈ 0.214 µM); in experiment [10] (setting [19]), 0.4 µg/mL (≈ 0.858 µM).
With `NCC1CN(c2c(F)cc3c(=O)c(C(=O)O)cn(C4CC4)c3c2F)CC1c1ccco1` (stereo not given), the MIC in experiment [1] (setting [11]) came to 0.4 µg/mL (≈ 0.931 µM); in experiment [2] (setting [12]), 0.006 µg/mL (≈ 0.014 µM); in experiment [3] (setting [13]), 0.013 µg/mL (≈ 0.0303 µM); in experiment [4] (setting [14]), 0.1 µg/mL (≈ 0.233 µM); in experiment [5] (setting [15]), 0.013 µg/mL (≈ 0.0303 µM); in [6] (setting [16]), 0.1 µg/mL (≈ 0.233 µM). For the same molecule, the MIC in [7] (setting [17]) was determined as 0.05 µg/mL (≈ 0.116 µM); in experiment [8] (setting [18]), 0.025 µg/mL (≈ 0.0582 µM); in experiment [9] (setting [18]) it was 0.003 µg/mL (≈ 0.00699 µM); in experiment [10] (setting [19]), 0.05 µg/mL (≈ 0.116 µM).
As to `Nc1c(F)c(N2CC(N)C(c3ccccc3)C2)c(F)c2c1c(=O)c(C(=O)O)cn2C1CC1` (stereo not given), the MIC in [1] (setting [11]) stood at 0.8 µg/mL (≈ 1.82 µM); in experiment [2] (setting [12]), 0.05 µg/mL (≈ 0.114 µM); in experiment [3] (setting [13]) it was 0.1 µg/mL (≈ 0.227 µM); in experiment [4] (setting [14]), 0.05 µg/mL (≈ 0.114 µM); in [5] (setting [15]), 0.05 µg/mL (≈ 0.114 µM); in experiment [6] (setting [16]), 0.1 µg/mL (≈ 0.227 µM). The MIC in experiment [7] (setting [17]) amounted to 0.025 µg/mL (≈ 0.0568 µM); in [8] (setting [18]) it was 0.013 µg/mL (≈ 0.0295 µM); in experiment [9] (setting [18]) it was 0.006 µg/mL (≈ 0.0136 µM); in experiment [10] (setting [19]), 0.025 µg/mL (≈ 0.0568 µM).
With `NCC1CN(c2nc3c(cc2F)c(=O)c(C(=O)O)cn3C2CC2)CC1c1ccc(N)cc1` (cis isomer), the MIC worked out at 1.6 µg/mL (≈ 3.66 µM) in experiment [1] (setting [11]); 0.05 µg/mL (≈ 0.114 µM) in experiment [2] (setting [12]); 0.05 µg/mL (≈ 0.114 µM) in [3] (setting [13]); 0.4 µg/mL (≈ 0.914 µM) in experiment [4] (setting [14]); 0.1 µg/mL (≈ 0.229 µM) in experiment [5] (setting [15]); 0.8 µg/mL (≈ 1.83 µM) in [6] (setting [16]). Also, the MIC in experiment [7] (setting [17]) was determined as 0.2 µg/mL (≈ 0.457 µM); in experiment [8] (setting [18]) it was 0.2 µg/mL (≈ 0.457 µM); in experiment [9] (setting [18]), 0.025 µg/mL (≈ 0.0571 µM); in experiment [10] (setting [19]), 0.2 µg/mL (≈ 0.457 µM).
